Experimental findings from ChEMBL document CHEMBL1148795 (J Med Chem, 2007) are described below.

The source made the active and inactive calls. No cut-off for these calls is given here.

Series [1] deals with Human immunodeficiency virus type 1 reverse transcriptase (Human immunodeficiency virus 1, UniProt Q72547). Briefly: Inhibition of HIV1 reverse transcriptase.
In series [2] the test system is Human immunodeficiency virus 1. Briefly: Antiviral activity against HIV1 RF in human CEM-SS cells by XTT assay. It is filed as functional, organism-based. The settings on record: for EC50: Human immunodeficiency virus 1, RF.
Series [3] in a line: Cytotoxicity against human CEM-SS cells by MTT assay. It is filed as cell-based.
The nature of series [4]: Cytotoxicity against human MT4 cells by MTT assay. It is filed as cell-based.
Series [5] in a line: Metabolic stability in rat plasma. Format: ADME, cell-free. Summed up:
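Compounds were incubated in reconstituted rat plasma (two lots, checked with a control compound), with 1,1-diphenylethylene as internal standard. Aliquot supernatants were analysed by HPLC with UV detection. Half-lives came from regression fits of concentration versus time and were averaged over at least two replicates.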

Series [6] has as its system Human immunodeficiency virus 1. Briefly: Antiviral activity against HIV1 with RT Y181C mutation. Format: functional, organism-based. Summed up:
(§1)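 Cytoprotection assay in CEM-SS cells infected with HIV-1 strains engineered to carry the NNRTI-resistance RT mutation (K103N or Y181C). Activity is expressed as the EC50 for protection of the cells from virus-induced cytopathic effect.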

In series [7] the test system is Human immunodeficiency virus 1. Briefly: Antiviral activity against HIV1 with RT K103N mutation. Format: functional, organism-based. Summed up:
as §1

Series [8] has as its system Human immunodeficiency virus 1. Briefly: Antiviral activity against HIV1 3B in human MT4 cells by MTT assay. The settings on record: for EC50: Human immunodeficiency virus 1, 3B.
Series [9] relates to Human immunodeficiency virus 2. Briefly: Antiviral activity against HIV2 ROD in human MT4 cells by MTT assay.

`COc1c(C)cc(/C(=C\CCCc2nnc(C)o2)c2cccc(C#N)c2)cc1C(=O)SC` registered a half-inhibitory concentration (IC50) in series [1] of 0.52 µM. In addition, the concentration giving a half-maximal response (EC50) in series [2] was 0.5 µM; in series [6], above 100 µM; in series [7], 1.2 µM; in series [8], 0.83 µM. For the same compound, the CC50 in series [3] stood at 12 µM; in series [4], 36 µM. The half-life in series [5] worked out at 3.68 h. In addition, in series [9], the result was inactive.

In [1], `COC(=O)c1cc(/C(=C\CCc2nnc(C)o2)c2cc(C)c3on(C)c(=O)c3c2)cc(C)c1OC` gave an IC50 of 7.4 µM. Besides, the 50% effective concentration (EC50) in series [2] was 3 µM; in series [6], above 100 µM; in series [7], above 50 µM; in [8], 2.7 µM. Further, the CC50 came out at 7.7 µM in [3] and 41 µM in [4]. In series [5], this compound had a half-life of 3.66 h. In addition, the result in series [9] was inactive.

In series [1], `COC(=O)c1cc(/C(=C\CCc2nnc(C)o2)c2cc(C)c3onc(OC)c3c2)cc(C)c1OC` yielded an IC50 of 0.39 µM. In addition, the EC50 was 0.36 µM in [2], above 100 µM in series [6], 0.8 µM in [7] and 0.42 µM in series [8]. In addition, the CC50 in series [3] came to 2.8 µM; in series [4] it was 6.4 µM. Also, the half-life in series [5] came out at 5.52 h. In addition, in series [9], the result was inactive.

Turning to `COc1c(C)cc(/C(=C/CCCc2nnc(C)o2)c2ccc(C#N)cc2)cc1C(=O)SC`, in series [1], the IC50 was 0.45 µM. Further, the result in series [2], in [8] and in series [9] was inactive. Besides, the values for the CC50 in series [3] and in [4] were 4.8 µM and 7.6 µM, respectively. In addition, the half-life in [5] amounted to 0.692 h. The figures for the EC50 in series [6] and in [7] were above 100 µM and above 50 µM, respectively.

`COC(=O)c1cc(/C(=C\CCc2nnc(C)o2)c2cccc(C#N)c2)cc(C)c1OC` yielded an IC50 in series [1] of 29 µM. Further, the outcome in [2], in series [8] and in [9] was inactive. Further, the CC50 was found to be 4.5 µM in [3] and 8.1 µM in series [4]. For the same compound, the half-life in series [5] came out at 1.89 h. Further, the EC50 in series [6] was above 100 µM; in series [7], above 50 µM.

For the compound `COc1c(C)cc(/C(=C\CCCc2nnc(C)o2)c2ccc(C#N)cc2)cc1C(=O)SC`, inhibition in series [1] was half-maximal at 3.2 µM (IC50). Further, the EC50 is 0.6 µM in [2], above 100 µM in [6], 2.3 µM in [7] and 0.36 µM in series [8]. Also, the 50% cytotoxic concentration (CC50) in [3] was 8.9 µM; in [4] it was 36 µM. In series [5], this compound came in with a half-life of 0.75 h. The outcome in [9] was inactive.

With `COc1c(C)cc(/C(=C\CCc2nnc(C)o2)c2cc(C)c3on(C)c(=O)c3c2)cc1C(=O)SC`, the IC50 in series [1] came to 9.2 µM. The EC50 is 6.4 µM in series [2], above 100 µM in [6], above 50 µM in [7] and 3.7 µM in series [8]. In addition, the CC50 in series [3] was 18 µM; in series [4], 19 µM. Further, the outcome in [9] was inactive.

In the case of `COc1c(C)cc(/C(=C/CCCc2nnc(C)o2)c2cc(C)c3onc(OC)c3c2)cc1C(=O)SC`, in [1], the IC50 worked out at 5.2 µM. The outcome in series [2], in [8] and in series [9] was inactive. The CC50 in series [3] is 0.78 µM; in series [4], 1.1 µM. Moreover, the results for the EC50 in series [6] and in [7] were above 100 µM and above 50 µM, respectively.

As for `COc1c(C)cc(/C(=C\CCc2nnc(C)o2)c2ccc(C#N)cc2)cc1C(=O)SC`, the IC50 in series [1] was determined as 6.3 µM. Further, the 50% effective concentration (EC50) in [2] is 2.1 µM; in series [6], above 100 µM; in series [7], above 50 µM; in [8] it was 3.2 µM. Further, the values for the half-maximal cytotoxic concentration (CC50) in series [3] and in series [4] were 5.5 µM and 45 µM, respectively. Besides, in [9], the outcome was inactive.

`COc1c(C)cc(/C(=C\CCCc2nnc(C)o2)c2cc(C)c3onc(OC)c3c2)cc1C(=O)SC` yielded an IC50 in [1] of 0.47 µM. The EC50 in series [2] is 0.05 µM; in series [6], above 100 µM; in series [7] it was 0.4 µM; in series [8], 0.14 µM. In addition, the CC50 in [3] came out at 5.7 µM; in [4], 7 µM. Also, the half-life in series [5] is 14.4 h. Moreover, in series [9], the outcome was inactive.

In the case of `COc1c(C)cc(C(=CCCCc2nnc(C)o2)c2cc(C)c(OC)c(C(=O)SC)c2)cc1C(=O)SC`, the IC50 in [1] is 6.7 µM. The EC50 in [2] was 2.2 µM; in series [6], above 100 µM; in [7], above 50 µM; in series [8], 1.3 µM. The values for the CC50 in [3] and in series [4] were 5.3 µM and 4.4 µM, respectively. Further, the half-life in [5] worked out at 1.27 h. The outcome in [9] was inactive.

For `COc1c(C)cc(/C(=C/CCc2nnc(C)o2)c2ccc3oc(=O)n(C)c3c2)cc1C(=O)SC`, half-maximal inhibition in [1] (IC50) required 2.6 µM. The EC50 in series [2] is 0.6 µM; in series [6], above 100 µM; in series [7], 1 µM; in series [8] it was 0.69 µM; in series [9] (Human immunodeficiency virus 2, ROD), 4.7 µM. Also, the CC50 in [3] came out at 5.9 µM; in series [4] it was 12 µM. Moreover, in series [5], the half-life stood at 12.3 h.

In the case of `COc1c(C)cc(/C(=C\CCc2nnc(C)o2)c2cc(C)c3onc(OC)c3c2)cc1C(=O)SC`, inhibition in series [1] was half-maximal at 0.9 µM (IC50). The EC50 is 0.52 µM in series [2], above 100 µM in series [6], above 50 µM in series [7] and 0.81 µM in series [8]. Further, the CC50 in series [3] came out at 2.1 µM; in series [4], 4.4 µM. The compound also showed a half-life in [5] of 18.2 h. Moreover, the result in [9] was inactive.
